Results as given in ChEMBL document CHEMBL4725317 (Bioorg Med Chem Lett, 2020).
The source made the active and inactive calls. No cut-off for these calls is given here.

Legend:
[1] = Volume of distribution at steady state in Sprague-Dawley rat at 2 mg/kg, iv or 10 mg/kg, po; type: ADME, organism-based; conditions: in vivo, read-out: Vdss
Procedure, shortened: (§1)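 Male Sprague Dawley rats dosed 2 mg/kg IV (vehicle 20% HPbCD) or 10 mg/kg PO (vehicle 0.5% Methocel); pharmacokinetic parameters derived from plasma exposure.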

[2] = Cmax in Sprague-Dawley rat at 2 mg/kg, iv or 10 mg/kg, po; type: ADME, organism-based; set-up: dose 10 mg/kg; conditions: in vivo; procedure, shortened: as §1
[3] = Stability of compound in rat liver microsomes assessed as parent compound remaining at 1 uM measured at 10 mins in presence of NADPH; type: ADME, Microsome; conditions: liver microsomes, read-out: Stabilty
Procedure, shortened: (§2)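 Test compound at 1 μM with human, mouse or rat liver microsomes (0.5 mg/ml protein) plus NADPH cofactor; final solvents 0.01% DMSO, 0.05% acetonitrile; percent parent remaining at 10 min. Verapamil, cerivastatin and warfarin as positive controls. SD given when multiple batches were tested.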

[4] = Oral bioavailability in Sprague-Dawley rat at 10 mg/kg; type: ADME, organism-based; conditions: in vivo; procedure, shortened: as §1
[5] = Clearance in Sprague-Dawley rat at 2 mg/kg, iv or 10 mg/kg, po; type: ADME, organism-based; conditions: in vivo; procedure, shortened: as §1
[6] = Stability of compound in human liver microsomes assessed as parent compound remaining at 1 uM measured at 10 mins in presence of NADPH; type: ADME, Microsome; conditions: liver microsomes, read-out: Stabilty; procedure, shortened: as §2
[7] = Stability of compound in mouse liver microsomes assessed as parent compound remaining at 1 uM measured at 10 mins in presence of NADPH; type: ADME, Microsome; conditions: read-out: Stabilty; procedure, shortened: as §2
[8] = Half life in Sprague-Dawley rat at 2 mg/kg, iv; type: ADME, organism-based; conditions: in vivo; procedure, shortened: as §1
[9] = Tmax in Sprague-Dawley rat at 2 mg/kg, iv or 10 mg/kg, po; type: ADME, organism-based; conditions: in vivo; procedure, shortened: as §1
Mus musculus [10] = assay: Antihyperglycemic activity in db/db mouse assessed as decrease in blood glucose level at 10 mg/kg, po administered as single dose measured up to 24 hrs; type: functional, organism-based; conditions: time hrs <=24
Procedure, shortened: (§3)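 Male db/db mice given a single oral 10 mg/kg dose or vehicle; fed blood glucose followed up to 24 h and 24-h urinary glucose excretion collected. Mean ± SE versus vehicle controls.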

[11] = In vivo inhibition of SGLT1/2 in overnight fasted Sprague-Dawley rat assessed as amount of urinary glucose excretion assessed per 4 hrs at 1 mg/kg, po; type: functional
Procedure, shortened: (§4)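 Overnight-fasted SD rats dosed orally at 1 or 10 mg/kg in 0.5% Methocel (vehicle controls) 60 min before oral glucose challenge. […] N=8 per group; mean ± SEM; one-way ANOVA-Dunnett.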

[12] = AUC (0 to infinity) in C57BL mouse at 5 mg/kg, iv or 20 mg/kg, po; type: ADME, organism-based; set-up: dose 20 mg/kg; conditions: in vivo
Procedure, shortened: (§5)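 Male C57 black mice given 5 mg/kg IV in 20% HPbCD or 20 mg/kg PO in 0.5% Methocel; plasma pharmacokinetic parameters derived from these dosings.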

Rattus norvegicus [13] = assay: Hypoglycemic activity in overnight fasted Sprague-Dawley rat assessed as percent reduction in blood glucose AUC at 10 mg/kg, po measured after 4 hrs post glucose challenge by OGTT relative to control; type: functional; set-up: scale not given: the % may be the effect or the level left; procedure, shortened: as §4
Rattus norvegicus [14] = assay: Hypoglycemic activity in overnight fasted Sprague-Dawley rat assessed as percent reduction in blood glucose AUC at 1 mg/kg, po measured after 4 hrs post glucose challenge by OGTT relative to control; type: functional; set-up: scale not given: the % may be the effect or the level left; procedure, shortened: as §4
Rattus norvegicus [15] = assay: Hypoglycemic activity in overnight fasted po dosed Sprague-Dawley rat assessed as reduction in blood glucose treated 60 mins prior to glucose challenge by OGTT; type: functional, organism-based; conditions: dose mg/kg 1-10, time 60.0 min
[16] = Clearance in C57BL mouse at 5 mg/kg, iv or 20 mg/kg, po; type: ADME, organism-based; conditions: in vivo; procedure, shortened: as §5
Rattus norvegicus [17] = assay: In vivo inhibition of SGLT1/2 in overnight fasted po dosed Sprague-Dawley rat assessed as reduction in blood glucose by OGTT; type: functional, organism-based; conditions: dose mg/kg 1-10
[18] = In vivo inhibition of SGLT1/2 in overnight fasted Sprague-Dawley rat assessed as amount of urinary glucose excretion assessed per 4 hrs at 10 mg/kg, po; type: functional; procedure, shortened: as §4
Mus musculus [19] = assay: Antihyperglycemic activity in db/db mouse assessed as increase in urinary glucose excretion at 10 mg/kg, po administered as single dose measured up to 24 hrs; type: functional, organism-based; conditions: time hrs <=24; procedure, shortened: as §3
[20] = Oral bioavailability in C57BL mouse at 20 mg/kg; type: ADME, organism-based; conditions: in vivo; procedure, shortened: as §5
[21] = Tmax in C57BL mouse at 5 mg/kg, iv or 20 mg/kg, po; type: ADME, organism-based; conditions: in vivo; procedure, shortened: as §5
[22] = Cmax in C57BL mouse at 5 mg/kg, iv or 20 mg/kg, po; type: ADME, organism-based; set-up: dose 20 mg/kg; conditions: in vivo; procedure, shortened: as §5
[23] = Volume of distribution at steady state in C57BL mouse at 5 mg/kg, iv or 20 mg/kg, po; type: ADME, organism-based; conditions: in vivo, read-out: Vdss; procedure, shortened: as §5
[24] = AUC (0 to infinity) in Sprague-Dawley rat at 2 mg/kg, iv or 10 mg/kg, po; type: ADME, organism-based; set-up: dose 10 mg/kg; conditions: in vivo; procedure, shortened: as §1
[25] = Half life in C57BL mouse at 5 mg/kg, iv; type: ADME, organism-based; conditions: in vivo; procedure, shortened: as §5
Rattus norvegicus [26] = assay: Hypoglycemic activity in overnight fasted po dosed Sprague-Dawley rat assessed as reduction in blood glucose AUC treated 60 mins prior to glucose challenge and measured up to 120 mins by OGTT; type: functional, organism-based; conditions: dose mg/kg 1-10, time 60.0 min

Compound | Vd [1] [L/kg] | Cmax [2] [ng/mL] | remaining at 10 min, 1 µM [3] [%] | bioavailability [4] [%] | clearance [5] [mL/min/kg] | remaining at 10 min, 1 µM [6] [%] | remaining at 10 min, 1 µM [7] [%] | half-life [8] [min] | Tmax [9] [min] | also measured
COc1cc(O)c([C@@H]2O[C@H](CO)[C@@](C)(F)[C@H](O)[C@H]2O)cc1Cc1ccc2c(c1)OCCO2 | 2.41 | 274 | 101 | 21.8 | 72 | 103 | 98 | 91.2 | 15 | 
OC[C@H]1O[C@@H](c2cc(Cc3ccc4c(c3)OCCO4)c(Cl)cc2O)[C@H](O)[C@@H](O)C1(F)F |  |  | 18 |  |  | 96 | 74 |  |  | 
C[C@]1(F)[C@H](O)[C@@H](O)[C@H](c2cc(Cc3cc4ccccc4s3)c(Cl)cc2O)O[C@@H]1CO |  |  | 15 |  |  | 89 | 105 |  |  | 
C[C@]1(F)[C@H](O)[C@@H](O)[C@H](c2cc(Cc3ccc4c(c3)OCCO4)c(Cl)cc2O)O[C@@H]1CO |  |  | 56 |  |  | 74 | 96 |  |  | 
COc1cc(O)c([C@@H]2O[C@H](CO)C(F)(F)[C@H](O)[C@H]2O)cc1Cc1cc2ccccc2s1 |  |  | 98 |  |  | 103 | 111 |  |  | 
COc1cc(O)c([C@@H]2O[C@H](CO)C(F)(F)[C@H](O)[C@H]2O)cc1Cc1ccc2c(c1)CCCO2 | 3.85 | 258 | 57 | 22.3 | 75.6 | 95 | 85 | 137 | 15 | Activity (Mus musculus [10]): Active; Activity [11]: 0.002 g; AUC(0-inf) [12]: 9160 ng·h/mL; Activity (Rattus norvegicus [13]): 60.7%; Activity (Rattus norvegicus [14]): 38.3%; Activity (Rattus norvegicus [15]): Dose-dependent effect; clearance [16]: 19 mL/min/kg; inhibition (Rattus norvegicus [17]): Dose-dependent effect; Activity [18]: 0.2 g; Activity (Mus musculus [19]): Active; bioavailability [20]: 52.1%; Tmax [21]: 60 min; Cmax [22]: 4680 ng/mL; Vd [23]: 0.96 L/kg; AUC(0-inf) [24]: 524 ng·h/mL; half-life [25]: 49.8 min; Activity (Rattus norvegicus [26]): Dose-dependent effect
COc1ccc(Cc2cc([C@@H]3O[C@H](CO)C(F)(F)[C@H](O)[C@H]3O)c(O)cc2Cl)cc1 | 1.89 | 549 | 58 | 17.4 | 10.9 | 90 | 97 | 291 | 25.2 | Activity [11]: 0.099 g; Activity (Rattus norvegicus [13]): 62.8%; Activity (Rattus norvegicus [14]): 38.4%; inhibition (Rattus norvegicus [17]): Dose-dependent effect; AUC(0-inf) [24]: 2700 ng·h/mL
